Screening data: PubChem, Sanford-Burnham Center for Chemical Genomics
Apaf1 activ: activates human Apaf-1 apoptosome. hit rate 0.31% among 330,000. Apaf-1 apoptosome caspase-3 activation, DEVD-Rh110 fluorescence; hits give low values. O14727. activity change, negative = activation, % at 20 µM. AID 489031;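 active = activity change at or below -40% at 20 µM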
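Assay system – biochemical Apaf-1 apoptosome reconstitution · Medium – 20 mM HEPES buffer, pH 7.5, containing CHAPS and BSA · Incubation – 30 min preincubation, 50 min reaction, room temperature · Measured by – Caspase-3-released Rh110 fluorescence, 540 nm emission, 480 nm excitation · Read-out – Caspase-3 cleavage activity downstream of Apaf-1 activation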
Rh110 interf act: counter-screen for Apaf-1 activators: fluorescence interference | shares compounds with Apaf1 activ | Rh110 fluorescence interference, quenched caspase reaction, Ex480/Em540 | fluorescence interference (activity change), % at 20 µM, hits read low | 980 tested, under 10 active;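 active = mean activity change at or below -40% when tested at 20 µM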
Apaf-1 act conf: Apaf-1 (human) activation, single-dose confirmed | activity change, negative = activation, % at 20 µM | AID 504617 | reconstituted apoptosome caspase-3 activity, DEVD-Rh110 fluorescence; hits give low values | hit rate 5% among 980 | shares compounds with Apaf1 activ;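 active = mean activity change at or below -40%, meaning activation of 40% or more, at 20 µM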
Each line names hits and unclear results; the compound was inactive in the other large screens (follow-up assays come after a bar, where shown). The list is a sample of the results.

Oc1cccc(/C=N/Nc2cc(N3CCCC3)nc(N3CCCC3)n2)c1	none
Cc1ccccc1C(=O)N1CCC(n2nccc2NC(=O)CCOc2ccccc2)CC1	Apaf1 activ -187 | Rh110 interf act inactive | Apaf-1 act conf inactive
O=C1/C(=C\c2ccc(-c3ccccc3[N+](=O)[O-])o2)C(c2ccccc2)=NN1c1ccccc1	none
Cc1cc2cc(CNS(=O)(=O)c3ccccc3)ccc2n1C	none
C[n+]1cccc2c(Br)ccc([O-])c21	none
COc1cc(OC)cc(C(=O)NCC(=O)OCC(=O)c2ccc3c(c2)-c2ccccc2C3)c1	Apaf1 activ -65 | Rh110 interf act inactive | Apaf-1 act conf inactive
Cc1ccc(-n2nc(C)c3c2OC(N)=C(C#N)C3c2ccoc2)cc1 (stereo not given)	none
COc1ccc(CC(=O)Nc2ccc(S(=O)(=O)Nc3onc(C)c3C)cc2)cc1OC	Apaf1 activ -91 | Rh110 interf act inactive | Apaf-1 act conf inactive
CC(=O)Nc1c(S(=O)(=O)c2ccccc2)c2nc3ccccc3nc2n1Cc1ccccc1	none
NS(=O)(=O)c1ccc(NC2=CC(=O)C(=O)c3ccccc32)cc1	none
CCCN(CC(=O)Nc1ccccc1C)C(=O)C1CC(=O)N(c2ccccc2C(C)CC)C1 (stereo not given)	none
COc1ccccc1N1CCN(CC(O)COc2cccc3ccccc23)CC1 (stereo not given)	none
COc1ccc(Cn2c(SCc3ccccc3C)nc3cc(OC)c(OC)cc3c2=N)cc1	none
COc1ccc(CN2CCN(C(c3ccc(F)cc3)c3ccc(F)cc3)CC2)c(OC)c1OC	none
Cc1cccc(N2CCN(C(=O)c3ccc4nc(-c5ccco5)c(-c5ccco5)nc4c3)CC2C)c1 (stereo not given)	none
CC(=O)N(C)c1ccc(N=Cc2cc3c(cc2[N+](=O)[O-])OCO3)cc1	none
CCN(CC)c1ccc(/C=C2/C(=O)N(c3ccc([N+](=O)[O-])cc3)N=C2N2CCOCC2)cc1	none
Cc1ccc(S(=O)(=O)c2nc(S(C)(=O)=O)sc2N(C)C)cc1	Apaf1 activ -89.7 | Rh110 interf act inactive | Apaf-1 act conf inactive
COc1cccc(Cn2c(N)c(C#N)c3nc4ccccc4nc32)c1OC	none
CCn1c2ccccc2c2cc(NC(C)=O)ccc21	Apaf1 activ -225.6 | Rh110 interf act inactive | Apaf-1 act conf inactive
Cn1c(C(=O)N2CCN(c3nc4ccccc4s3)CC2)cc2sccc21	none
COc1ccc2[nH]c3c(C)c4ccncc4c(C)c3c2c1	none
Cc1ccc(S(=O)(=O)C(C#N)c2nc3ccccc3nc2N2CCCC2)cc1 (stereo not given)	none
O=C(CSc1ccc(-c2ccc3c(c2)OCO3)nn1)Nc1nccs1	Apaf1 activ -45 | Rh110 interf act inactive | Apaf-1 act conf inactive
Cc1c(Cl)cccc1N=C1SCCN1C(=O)CN1C(=O)NC2(CCCC2)C1=O	none
CCC[C@@H](CN1CCC[C@H]1CN1C(N)=NC[C@@H]1Cc1ccccc1)N1C[C@@H](Cc2ccccc2)N(CCc2ccc(Cl)c(Cl)c2)C1=N	none
COC(=O)c1cc(S(=O)(=O)NCc2cccc(Br)c2)c[nH]1	Apaf1 activ -53 | Rh110 interf act inactive | Apaf-1 act conf inactive
Cc1ccc(-c2nn3c(-c4ccco4)nnc3c3ccccc23)cc1S(=O)(=O)NCC1CCCO1 (stereo not given)	none
CC1CCN(S(=O)(=O)c2ccc3c4c2CC(=O)N4CC(C)S3)CC1 (stereo not given)	none
COc1ccc(/C=C2/C(=O)N(c3cccc(F)c3)N=C2C)c(OC)c1	none
COc1ccc(C(=O)N(C)C(C)c2ccon2)cc1OC1CCN(C(C)C)CC1 (stereo not given)	Apaf1 activ -315 | Rh110 interf act inactive | Apaf-1 act conf inactive
COc1ccc(OC)c(Nc2cc3ccccc3c(=O)[nH]2)c1	none
Clc1cccc(Cl)c1CNC1CCCC1	Apaf1 activ -48 | Rh110 interf act inactive | Apaf-1 act conf inactive
c1ccc2c(C[C@@H]3CNCCN3CCCCC3CCCCC3)cccc2c1	none
Cc1ccc(NC(=O)CCC(=O)OCc2ccc(Br)cc2)cc1	Apaf1 activ -46.1 | Rh110 interf act inactive | Apaf-1 act conf inactive
CCN(CC)CCOC(=O)c1ccc(N/C=C(/C#N)c2nc(-c3ccc(OC)c(OC)c3)cs2)cc1	none
C=CCNC(=O)C1(S(=O)(=O)c2ccccc2)CC=CC1	Apaf1 activ -384 | Rh110 interf act inactive | Apaf-1 act conf inactive
COc1cc2c(cc1OC)-c1cc3ccc4c(c3c[n+]1CC2)OCO4	none
CCCCNC1=CC(=O)C(=O)c2ccccc21	none
COC(=O)C1=C(C)N(Cc2ccccc2)C(=NCc2ccccc2)N[C@H]1c1ccccc1	none
